Article PMC2861555 (International journal of radiation biology, 2009)
Read-outs that look alike come from different tables or passages of the source. Marks after values point to notes of the source that are not given here.

Experiments:
[1] = tested on: rats; settings: ref Bergeron et al., cited from earlier work
[2] = type: in vivo, rat; settings: for Bile/Urine (%): bile share of U excretion / Bile/Urine (%): urine share of U excretion / % Administered Dose Excreted: 24 h; for Reduction (%) of renal uranium vs control / reduction of bone actinide content vs control: 24 h post-metal; for % Administered Dose Excreted: bile + urine; for Renal Conc.: kidneys removed 24 h post-metal; for Kidney U Conc. / Liver U Conc. / Lung U Conc. / Spleen U Conc. / Bone (femur) U Conc.: tissue 24 h post-metal; for Bone (femur) U Conc.: bone + bone marrow; for reduction of bone actinide content vs control: femur
[3] = Multiple dose chelator administration in non-bile duct-cannulated; type: in vivo, rat; settings: for % Administered Dose Excreted / Total U Excretion: urine + feces
Outline: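 Intact rats got uranyl acetate 1 mg U kg−1 s.c. (left flank), then test compound or DTPA 300 µmol kg−1 s.c. (right flank) immediately and at 24-h intervals (4 doses). Rats were caged singly with chow and water ad libitum. Urine and feces were collected every 24 h. Kidneys and other tissues were taken 24 h after the last dose. Uranium was measured by ICP-MS in triplicate; data are mean ± SEM.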

[4] = 24 h after last of 4 daily s.c. doses of 300 µmol kg^−1
[5] = Day 1, 300 µmol kg^−1 s.c. daily x 4
[6] = Day 2, 300 µmol kg^−1 s.c. daily x 4
[7] = Day 3, 300 µmol kg^−1 s.c. daily x 4
[8] = Day 4, 300 µmol kg^−1 s.c. daily x 4
[9] = single dose 300 µmol kg^−1 s.c.

Compound	Bile/Urine (%): bile share of U excretion ([2]; single dose 150 µmol kg^−1 SC) [%]	Bile/Urine (%): urine share of U excretion ([2]; single dose 150 µmol kg^−1 SC) [%]	Reduction (%) of renal uranium vs control ([2]; single dose 150 µmol kg^−1 SC) [%]	% Administered Dose Excreted ([2]; single dose 150 µmol kg^−1 SC) [%]	Renal Conc. ([2]; single dose 150 µmol kg^−1 SC)	Kidney U Conc. ([2]; single dose 150 µmol kg^−1 SC)	Liver U Conc. ([2]; single dose 150 µmol kg^−1 SC)	Lung U Conc. ([2]; single dose 150 µmol kg^−1 SC)	Spleen U Conc. ([2]; single dose 150 µmol kg^−1 SC)	Bone (femur) U Conc. ([2]; single dose 150 µmol kg^−1 SC) [µg/g]	Bile/Urine (%): bile share of U excretion ([2]; single dose 300 µmol kg^−1 PO) [%]	Bile/Urine (%): urine share of U excretion ([2]; single dose 300 µmol kg^−1 PO) [%]	Reduction (%) of renal uranium vs control ([2]; single dose 300 µmol kg^−1 PO) [%]	% Administered Dose Excreted ([2]; single dose 300 µmol kg^−1 PO) [%]	Renal Conc. ([2]; single dose 300 µmol kg^−1 PO)	Kidney U Conc. ([2]; single dose 300 µmol kg^−1 PO)	Liver U Conc. ([2]; single dose 300 µmol kg^−1 PO)	Lung U Conc. ([2]; single dose 300 µmol kg^−1 PO)	Spleen U Conc. ([2]; single dose 300 µmol kg^−1 PO)	Bone (femur) U Conc. ([2]; single dose 300 µmol kg^−1 PO)	other results
C[C@]1(C(=O)O)CSC(c2ncccc2O)=N1 [DFT, (S)-4,5-dihydro-2-(3-hydroxy-2-pyridinyl)-4-methyl-4-thiazolecarboxylic acid, reference compound]																					nephrotoxicity ([1]; rats, 1993): severe nephrotoxicity
O=C(O)CN(CCN(CC(=O)O)CC(=O)O)CCN(CC(=O)O)CC(=O)O [DTPA, Diethylenetriaminepentaacetic acid, reference compound]	2	98	44	27.6	47 ± 9 ^b µg g^−1	47 ± 9 ^b µg g^−1	0.1 ± 0.0 ^b µg g^−1	0.07 ± 0.01 ^b µg g^−1	0.15 ± 0.05 ^b µg g^−1	3.1 ± 1.1	0	100	36	21.2	54 ± 11 ^b µg g^−1	54 ± 11 ^b µg g^−1	0.2 ± 0.0 µg/g	0.10 ± 0.02 ^b µg g^−1	0.13 ± 0.03 ^b µg g^−1	4.3 ± 1.3 µg/g	renal share of actinide excretion ([2]; route of actinide excretion, dose and route of chelator not stated at this place): 100%; Reduction (%) of renal uranium vs control [3, 4]: 39%; Renal Conc. [3, 4]: 19 ± 2 ^c µg g^−1; Fecal U Excretion [3, 5]: 30 ± 19 µg/kg; Urine U Excretion ([3]; Day 1, 300 µmol kg^−1 s.c. daily x 4, first dose immediately post-U): 380 ± 55 µg/kg; % Administered Dose Excreted [3, 5]: 41.0%; Total U Excretion [3, 5]: 410 ± 56 µg/kg; Fecal U Excretion [3, 6]: 13 ± 9 µg/kg; Urine U Excretion [3, 6]: 43 ± 11 µg/kg; % Administered Dose Excreted [3, 6]: 5.6%; Total U Excretion [3, 6]: 56 ± 16 ^c µg kg^−1; Fecal U Excretion [3, 7]: 13 ± 5 µg/kg; Urine U Excretion [3, 7]: 29 ± 6 µg/kg; % Administered Dose Excreted [3, 7]: 4.2%; Total U Excretion [3, 7]: 42 ± 5 µg/kg; Fecal U Excretion [3, 8]: 9 ± 5 µg/kg; Urine U Excretion [3, 8]: 14 ± 3 µg/kg; % Administered Dose Excreted [3, 8]: 2.3%; Total U Excretion [3, 8]: 23 ± 3 µg/kg; administered dose of uranium excreted at the end of four days (urine + feces) ([3]; cumulative over 4 days, 300 µmol kg^−1 s.c. daily x 4): 53%
COc1ccc(C2=N[C@@H](C(=O)O)CS2)c(O)c1 [compound 3, (S)-2-(2-hydroxy-4-methoxyphenyl)-4,5-dihydro-4-thiazolecarboxylic acid]	37	63	40	23.8	51 ± 22 ^b µg g^−1	51 ± 22 ^b µg g^−1	9.0 ± 4.0 ^c µg g^−1	0.32 ± 0.09 ^c µg g^−1	0.48 ± 0.09 ^c µg g^−1	4.1 ± 1.6	85	15	73	26.0	23 ± 11 ^b µg g^−1	23 ± 11 ^b µg g^−1	2.5 ± 0.8 ^c µg g^−1	0.28 ± 0.10 ^c µg g^−1	0.29 ± 0.07 ^c µg g^−1	3.1 ± 1.3 µg/g	Bile/Urine (%): bile share of U excretion ([2]; single dose 300 µmol kg^−1 SC): 77%; Bile/Urine (%): urine share of U excretion ([2]; single dose 300 µmol kg^−1 SC): 23%; Reduction (%) of renal uranium vs control ([2]; single dose 300 µmol kg^−1 SC): 60%; % Administered Dose Excreted ([2]; single dose 300 µmol kg^−1 SC): 32.7%; Renal Conc. ([2]; single dose 300 µmol kg^−1 SC): 34 ± 5 ^b µg g^−1; Kidney U Conc. ([2]; single dose 300 µmol kg^−1 SC): 34 ± 5 ^b µg g^−1; Liver U Conc. ([2]; single dose 300 µmol kg^−1 SC): 6.6 ± 1.2 ^c µg g^−1; Lung U Conc. ([2]; single dose 300 µmol kg^−1 SC): 0.32 ± 0.02 ^c µg g^−1; Spleen U Conc. ([2]; single dose 300 µmol kg^−1 SC): 0.39 ± 0.07 ^c µg g^−1; Bone (femur) U Conc. ([2]; single dose 300 µmol kg^−1 SC): 3.0 ± 1.5 µg/g
COc1ccc(C2=N[C@@](C)(C(=O)O)CS2)c(O)c1 [compound 7, (S)-4'-(CH3O)-DADFT]	62	38	77	24.8	19 ± 4 ^b µg g^−1	19 ± 4 ^b µg g^−1	11.3 ± 3.2 µg/g	0.28 ± 0.04 ^c µg g^−1	0.39 ± 0.08 ^c µg g^−1	2.9 ± 0.9	89	11	94	26.5	5 ± 3 ^b µg g^−1	5 ± 3 ^b µg g^−1	5.1 ± 1.7 ^c µg g^−1	0.30 ± 0.10 ^c µg g^−1	0.49 ± 0.44 µg/g	1.7 ± 0.9 ^b µg g^−1	Liver U Conc. ([2]; single dose 150 µmol kg^−1 SC, listed as C00017): 11.3 ± 3.2 ^c µg g^−1; Bile/Urine (%): bile share of U excretion ([2]; single dose 300 µmol kg^−1 SC): 92%; Bile/Urine (%): urine share of U excretion ([2]; single dose 300 µmol kg^−1 SC): 8%; Reduction (%) of renal uranium vs control ([2]; single dose 300 µmol kg^−1 SC): 90%; % Administered Dose Excreted ([2]; single dose 300 µmol kg^−1 SC): 33.9%; Renal Conc. ([2]; single dose 300 µmol kg^−1 SC): 8 ± 2 ^b µg g^−1; Kidney U Conc. ([2]; single dose 300 µmol kg^−1 SC): 8 ± 2 ^b µg g^−1; Liver U Conc. ([2]; single dose 300 µmol kg^−1 SC): 8.1 ± 2.4 ^c µg g^−1; Lung U Conc. ([2]; single dose 300 µmol kg^−1 SC): 0.61 ± 0.13 ^c µg g^−1; Spleen U Conc. ([2]; single dose 300 µmol kg^−1 SC): 0.67 ± 0.18 ^c µg g^−1; Bone (femur) U Conc. ([2]; single dose 300 µmol kg^−1 SC): 1.8 ± 0.6 ^b µg g^−1; reduction of bone actinide content vs control ([2]; single dose 300 µmol kg^−1 p.o.): ≥ 50%; reduction of bone actinide content vs control [2, 9]: ≥ 50%
COCCOCCOCCOc1cccc(C2=N[C@@](C)(C(=O)O)CS2)c1O [compound 10, (S)-4,5-dihydro-2-[2-hydroxy-3-(3,6,9-trioxadecyloxy)phenyl]-4-methyl-4-thiazolecarboxylic acid]	55	45	61	31.6	33 ± 8 ^b µg g^−1	33 ± 8 ^b µg g^−1	1.2 ± 0.6 ^c µg g^−1	0.09 ± 0.02 ^b µg g^−1	0.21 ± 0.01 ^c µg g^−1	3.4 ± 0.1			62	25.7	32 ± 20 ^b µg g^−1	32 ± 20 ^b µg g^−1	0.7 ± 0.4 ^c µg g^−1	0.13 ± 0.04 µg/g	0.16 ± 0.05 µg/g	3.1 ± 1.1 µg/g	Bile/Urine (%): bile share of U excretion ([2]; single dose 300 µmol kg^−1 SC): 79%; Bile/Urine (%): urine share of U excretion ([2]; single dose 300 µmol kg^−1 SC): 21%; Reduction (%) of renal uranium vs control ([2]; single dose 300 µmol kg^−1 SC): 85%; % Administered Dose Excreted ([2]; single dose 300 µmol kg^−1 SC): 31.4%; Renal Conc. ([2]; single dose 300 µmol kg^−1 SC): 13 ± 6 ^b µg g^−1; Kidney U Conc. ([2]; single dose 300 µmol kg^−1 SC): 13 ± 6 ^b µg g^−1; Liver U Conc. ([2]; single dose 300 µmol kg^−1 SC): 0.8 ± 0.2 ^c µg g^−1; Lung U Conc. ([2]; single dose 300 µmol kg^−1 SC): 0.08 ± 0.02 ^b µg g^−1; Spleen U Conc. ([2]; single dose 300 µmol kg^−1 SC): 0.18 ± 0.03 µg/g; Bone (femur) U Conc. ([2]; single dose 300 µmol kg^−1 SC): 2.3 ± 0.6 ^b µg g^−1; reduction of bone actinide content vs control [2, 9]: 36%; nephrotoxicity [1]; 2008: did not present with any nephrotoxicity
